Assays:
[1] = Lipophilicity, log D of the compound at pH 7.4 by high throughput method; assay type: physicochemical; details: buffer
[2] = Apparent permeability across apical to basolateral side in MDCK cells; assay type: ADME, cell-based, Canis lupus familiaris; details: dog
[3] = Protein binding in CD-1 mouse plasma; assay type: ADME, cell-free; details: read-out: PPB (converted)
[4] = target: L-lactate dehydrogenase B chain (Homo sapiens, UniProt P07195); assay: Inhibition of human recombinant carboxy-terminal His-tagged LDHB by UV endpoint assay
Chain of L-lactate dehydrogenase B chain (P07195 whole entry): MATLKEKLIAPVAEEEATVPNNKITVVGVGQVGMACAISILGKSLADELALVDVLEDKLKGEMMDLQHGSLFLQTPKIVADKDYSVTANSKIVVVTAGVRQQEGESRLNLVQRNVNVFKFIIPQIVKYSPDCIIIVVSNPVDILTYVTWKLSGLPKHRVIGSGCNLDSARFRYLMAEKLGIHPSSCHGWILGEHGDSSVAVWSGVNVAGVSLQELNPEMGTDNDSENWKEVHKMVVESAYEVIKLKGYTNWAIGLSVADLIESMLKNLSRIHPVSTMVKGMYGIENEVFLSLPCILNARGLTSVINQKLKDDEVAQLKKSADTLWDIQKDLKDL

[5] = Cmax in CD-1 mouse at 50 mg/kg, po administered as suspension by LC-MS/MS analysis; assay type: ADME, organism-based; design: dose 50 mg/kg, route oral; details: in vivo
[6] = AUC in CD-1 mouse at 50 mg/kg, po administered as suspension by LC-MS/MS analysis; assay type: ADME, organism-based; details: in vivo
[7] = Cmax in CD-1 mouse at 1 mg/kg, iv administered as bolus by LC-MS/MS analysis; assay type: ADME, organism-based; design: dose 1 mg/kg, route intravenous; details: in vivo
[8] = AUC in CD-1 mouse at 1 mg/kg, iv administered as bolus by LC-MS/MS analysis; assay type: ADME, organism-based; details: in vivo
[9] = AUC in CD-1 mouse at 100 mg/kg, po administered as suspension by LC-MS/MS analysis; assay type: ADME, organism-based; details: in vivo
[10] = Oral bioavailability in CD-1 mouse at 5 mg/kg; assay type: ADME, organism-based; details: in vivo
How it was run: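 Bioavailability was derived from paired intravenous and oral administration in mice, with the oral dose at 5 mg/kg.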

[11] = Cmax in CD-1 mouse at 200 mg/kg, po administered as suspension by LC-MS/MS analysis; assay type: ADME, organism-based; design: dose 200 mg/kg, route oral; details: in vivo
[12] = Volume of distribution at steady state in CD-1 mouse at 1 mg/kg, iv administered as bolus by LC-MS/MS analysis; assay type: ADME, organism-based; details: in vivo, read-out: Vdss
[13] = Cmax in CD-1 mouse at 5 mg/kg, po administered as suspension by LC-MS/MS analysis; assay type: ADME, organism-based; design: dose 5 mg/kg, route oral; details: in vivo
[14] = AUC in CD-1 mouse at 200 mg/kg, po administered as suspension by LC-MS/MS analysis; assay type: ADME, organism-based; details: in vivo
[15] = Plasma clearance in CD-1 mouse at 1 mg/kg, iv administered as bolus by LC-MS/MS analysis; assay type: ADME, organism-based
[16] = Half life in CD-1 mouse at 1 mg/kg, iv administered as bolus by LC-MS/MS analysis; assay type: ADME, organism-based; details: in vivo
[17] = AUC in CD-1 mouse at 5 mg/kg, po administered as suspension by LC-MS/MS analysis; assay type: ADME, organism-based; details: in vivo
[18] = Cmax in CD-1 mouse at 100 mg/kg, po administered as suspension by LC-MS/MS analysis; assay type: ADME, organism-based; design: dose 100 mg/kg, route oral; details: in vivo

Structure (SMILES) | logD [1] | Papp A→B [2] [×10⁻⁶ cm/s] | IC50 [4] [nM] | other results
O=C1NC(c2ccsc2)(c2ccccn2)CC(O)=C1Sc1ccccc1Cl (stereo not given) | – | – | > 10000 | –
N#Cc1ccc(C2(c3ccsc3)CC(O)=C(Sc3ccccc3Cl)C(=O)N2)cc1 (stereo not given) | – | – | 1100 | –
O=C1NC(c2ccccc2)(c2ccccc2)CC(O)=C1Sc1ccccc1Cl | 1.4 | 9.4 | 2200 | fraction unbound [3]: 0.007
CC1CN(c2ccc(C3(c4ccsc4)CC(O)=C(Sc4ccccc4Cl)C(=O)N3)cc2)CC(C)O1 (stereo not given) | 1.3 | 6 | – | fraction unbound [3]: < 0.001
O=C1NC(c2ccc(N3CCOCC3=O)cc2)(c2ccsc2)CC(O)=C1Sc1ccccc1Cl (stereo not given) | 0.4 | – | – | –
O=C1NC(c2ccsc2)(c2ccccc2F)CC(O)=C1Sc1ccccc1Cl (stereo not given) | – | – | 1800 | –
O=C1NC(c2ccsc2)(c2cccc(Nc3ccc(F)cc3)c2)CC(O)=C1Sc1ccccc1Cl (racemic) | 2.4 | 1 | – | fraction unbound [3]: < 0.001
O=C1NC(c2ccccc2)(c2ccsc2)CC(O)=C1Sc1ccccc1Cl (stereo not given) | 0.8 | 7.4 | – | –
COc1ccc(C2(c3ccsc3)CC(O)=C(Sc3ccccc3Cl)C(=O)N2)cc1 (stereo not given) | – | – | 210 | –
O=C1NC(c2ccsc2)(c2cccc(NC3CCOCC3)c2)CC(O)=C1Sc1ccccc1Cl (racemic) | -0.3 | 0.5 | – | –
O=C1NC(c2ccc(C3CCCCC3)cc2)(c2ccsc2)CC(O)=C1Sc1ccccc1Cl (racemic) | 3.5 | – | – | –
O=C1NC(c2ccccc2)(c2cscn2)CC(O)=C1Sc1ccccc1Cl (stereo not given) | – | – | 2300 | –

Continued, in another order:

logD [1] | Papp A→B [2] [×10⁻⁶ cm/s] | IC50 [4] [nM] | Structure (SMILES) | other results
1.3 | – | – | CC1(C)CN(c2ccc(C3(c4ccsc4)CC(O)=C(Sc4ccccc4Cl)C(=O)N3)cc2)CCO1 (stereo not given) | –
2.1 | 1.7 | – | O=C1NC(c2ccc(N3CCCCC3)cc2)(c2ccsc2)CC(O)=C1Sc1ccccc1Cl (racemic) | fraction unbound [3]: < 0.001
0.8 | – | – | N#CC1CCN(c2ccc(C3(c4ccsc4)CC(O)=C(Sc4ccccc4Cl)C(=O)N3)cc2)CC1 (stereo not given) | –
0.7 | – | – | O=C1NC(c2ccc(N3CCC4(CC3)COC4)cc2)(c2ccsc2)CC(O)=C1Sc1ccccc1Cl (stereo not given) | –
1.2 | – | – | COC1CCN(c2ccc(C3(c4ccsc4)CC(O)=C(Sc4ccccc4Cl)C(=O)N3)cc2)CC1 (racemic) | –
0.6 | 3.4 | – | O=C1N[C@](c2ccc(N3CCOCC3)cc2)(c2ccsc2)CC(O)=C1Sc1ccccc1Cl | Cmax [5]: 60.7 µM; AUC [6]: 125 µM·h; Cmax [7]: 2.5 µM; AUC [8]: 1.5 µM·h; AUC [9]: 250 µM·h; bioavailability [10]: 70%; Cmax [11]: 440 µM; Vd [12]: 1.4 L/kg; Cmax [13]: 1.7 µM; AUC [14]: 403 µM·h; clearance [15]: 21.1 mL/min/kg; fraction unbound [3]: 0.009; half-life [16]: 1 h; AUC [17]: 5.1 µM·h; Cmax [18]: 224 µM

Reference: ChEMBL document CHEMBL4428136, “Cell Active Hydroxylactam Inhibitors of Human Lactate Dehydrogenase with Oral Bioavailability in Mice” (ACS Med Chem Lett, 2016)
